In ChEMBL document CHEMBL1150653, “Novel terpenoids from the formosan soft coral Cespitularia hypotentaculata” (2002):
In brackets after ≈: the same amount, converted by molar mass.

Key:
Type in all cases: functional
P388 = experiment: Cytotoxicity against mouse P388 cells after 3 days by MTT assay; conditions: P388, 72 h, read-out: ED50 (the source's name)
Procedure, shortened: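 Mouse P-388 lymphocytic leukemia cells, obtained from an academic laboratory. The assay follows a previously published procedure.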

HT-29 = experiment: Cytotoxicity against human HT-29 cells after 6 days by MTT assay; conditions: HT-29, 144 h, read-out: ED50 (the source's name)
Procedure, shortened: (§1)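 Human cell lines: A549 (lung adenocarcinoma) and HT-29 (colon adenocarcinoma), obtained from a culture collection. The assay follows a previously published procedure.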

A549 = experiment: Cytotoxicity against human A549 cells after 6 days by MTT assay; conditions: A549, 144 h, read-out: ED50 (the source's name); procedure, shortened: as §1

| Structure (SMILES) | EC50 (P388) [µg/mL] | EC50 (HT-29) [µg/mL] | EC50 (A549) [µg/mL] |
| --- | --- | --- | --- |
| C=C1CC/C=C(\C)C[C@@H](O)C2=C(C)CC[C@@H](CC1)C2(C)C [CESPITULARIN C] | 0.01 (≈ 0.0347 µM) | 8.86 (≈ 30.7 µM) | 0.12 (≈ 0.416 µM) |
| C/C1=C\C[C@@H]2CCC3=C(C(=O)[C@@H]([C@@H](C)CC(=O)C1)[C@H]3O)C2(C)C [CESPITULARIN H] | > 50 | 23.7 (≈ 74.9 µM) | 9.32 (≈ 29.5 µM) |
| C=C1CC[C@@H]2CCc3coc(c3C2(C)C)C/C(C)=C/C(O)C1 (some centres undefined) [CESPITULARIN A] | 3.66 (≈ 12.2 µM) | 9.76 (≈ 32.5 µM) | 8.42 (≈ 28 µM) |
| C=C1CC/C=C(\C)Cc2occ3c2C(C)(C)[C@H](CC1)CC3 [CESPITULARIN B] | 3.23 (≈ 11.4 µM) | 9.25 (≈ 32.5 µM) | 7.96 (≈ 28 µM) |
| C=C1CC[C@@H]2CCC3=C(C(=O)[C@@H](/C(C)=C/C(O)C1)[C@H]3O)C2(C)C (some centres undefined) [CESPITULARIN F] | > 50 | > 50 | 16.1 (≈ 50.9 µM) |
| C=C1CC[C@@H]2CCC=C(C(=O)C/C(C)=C/C(O)C1)C2(C)C (some centres undefined) [CESPUTULARIN E] | 4.66 (≈ 16.2 µM) | 17.1 (≈ 59.3 µM) | 0.034 (≈ 0.118 µM) |
| C=C1CC/C=C(\C)[C@@H]2C(=O)C3=C(CC[C@@H](CC1)C3(C)C)[C@@H]2O [CESPITULARIN G] | > 50 | > 50 | > 50 |
| C=C1CC[C@@H]2CCC3=C(C2(C)C)[C@@](O)(C/C(C)=C/[C@@H](O)C1)OC3=O [CESPITULARIN D] | 3.86 (≈ 11.6 µM) | > 50 | > 50 |
